Data taken from ChEMBL document CHEMBL4513216, “Probing the Open Global Health Chemical Diversity Library for Multistage-Active Starting Points for Next-Generation Antimalarials” (ACS Infect Dis, 2020).

Test: Toxicity liver stage against HepG2, at 10uM
Type: cell-based
Design: test concentration 10 uM, cell line HepG2-A16-CD81EGFP
Details: human, HepG2-A16-CD81EGFP cells; read-out: INHIBITION
How it was run: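 Uninfected HepG2-A16-CD81EGFP cells, 3 × 10^3 per well, 1536-well, plated on prespotted compound at 10 μM final, parasite-free screening media added to match infected plates; puromycin 10 μM positive, DMSO 0.5% negative; run in parallel with 48 h PbLuc assay at 37 °C, 5% CO2; viability by CellTiter-Glo luminescence, normalized to controls.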

Cc1nc(-c2ccccc2)sc1CSCCC(N)=O
cytotoxicity at 10 µM: -7.97%

O=C(COCc1ccccc1Cl)N1CCN(c2ccc(Br)cn2)CC1
cytotoxicity at 10 µM: 46.6%

CCS(=O)(=O)N(C)C1CCN(C(=O)c2cccc(Cl)c2)CC1
cytotoxicity at 10 µM: -13.7%

O=C(CC1CC1)N1CCC2(COCc3cnc(N4CCOCC4)nc32)C1 (configuration not stated)
cytotoxicity at 10 µM: -82.1%

O=C1CC2(CCN(Cc3ccoc3)C2)CN1c1ccc2c(c1)OCO2 (configuration not stated)
cytotoxicity at 10 µM: -6.72%

CCCOC(=O)N1CCn2nc(-c3nc4ccccc4n3C)cc2C1
cytotoxicity at 10 µM: 10.6%

CC1CN(CC(=O)NCCc2ccncc2)Cc2ccccc2O1 (configuration not stated)
cytotoxicity at 10 µM: -0.369%

CCC(=O)N1CCN(C(=O)Nc2ccc(Cl)cc2)[C@H]2CS(=O)(=O)C[C@H]21
cytotoxicity at 10 µM: -43.9%

COc1cccc(-c2nc3c([nH]2)CCNC3)c1F
cytotoxicity at 10 µM: -44.7%

O=C1N(Cc2ccc(F)c(F)c2)CCCC1(O)CNCc1cccnc1 (configuration not stated)
cytotoxicity at 10 µM: 0.598%

CCCc1cc(CNC2CCN(c3cc(C(C)C)nc(C)n3)CC2)on1
cytotoxicity at 10 µM: -13.6%

COc1cccc(CN2CCCCC2CN2CCOCC2)c1F (configuration not stated)
cytotoxicity at 10 µM: 2.64%

Cc1ccccc1OC1CCN(C(=O)c2c[nH]c(=O)[nH]c2=O)CC1
cytotoxicity at 10 µM: 5.25%

CNc1ncc(CN(C)Cc2cc(O)c3cccc(Cl)c3n2)cn1
cytotoxicity at 10 µM: 7.05%

CCc1cc(N2CCC(NCCSc3nnnn3C)CC2)nc(C)n1
cytotoxicity at 10 µM: -15.2%

COc1ccc2c(C)c(C(=O)NC3CCCOC3)oc2c1 (configuration not stated)
cytotoxicity at 10 µM: -7.28%

COc1cc(F)ccc1-c1cnc(N)cn1
cytotoxicity at 10 µM: -11.4%

COc1ccc(C(=O)NC2CC2)c(OC2CCN(CCCSC)CC2)c1
cytotoxicity at 10 µM: -1.76%

Cc1cccc2c(CCNC(=O)[C@H](N)c3ccccc3)c[nH]c12
cytotoxicity at 10 µM: -3.55%

CC(C)C1CN(C(=O)c2cn3cc(Cl)cnc3n2)CCCN1CC1CC1 (configuration not stated)
cytotoxicity at 10 µM: 3.46%

CCC[C@H]1CN(CCS(C)(=O)=O)C[C@@H]1NC(=O)c1ccn(C)n1
cytotoxicity at 10 µM: 5.83%

N#CC1(c2ccccc2)CCN(C(=O)C2CCCN(CC(N)=O)C2)CC1 (configuration not stated)
cytotoxicity at 10 µM: -7.47%

COc1cccc2c(=O)n(C3CCCNC3)cnc12 (configuration not stated)
cytotoxicity at 10 µM: -42.4%

CCc1ccc(C2CC(=O)Nc3cc(OC)c(NS(C)(=O)=O)cc32)o1 (configuration not stated)
cytotoxicity at 10 µM: 3.25%

NC(=O)CN1CCC(C(=O)NCCn2cc(Cl)cn2)CC1
cytotoxicity at 10 µM: -45.6%

Fc1cccnc1Oc1cc(F)c(CN2CCCC2)c(Cl)c1
cytotoxicity at 10 µM: 3.3%

O=C(Nc1ccc2c(c1)OCO2)N1CCN(CCc2ccccc2)CC1
cytotoxicity at 10 µM: -9.28%

CN(C)[C@H]1CCCCN(C(=O)c2cccc(-c3cccc(F)c3)c2)C1
cytotoxicity at 10 µM: -6.3%

Cc1ccc(CN2CCN(C(=O)c3ccc(CO)cc3)C(C)C2=O)cc1 (configuration not stated)
cytotoxicity at 10 µM: 6.42%

Cc1nc(C2CCN(C[C@H](C)CO)CC2)cc(N2CCOCC2)n1
cytotoxicity at 10 µM: -9.3%

Cc1ncc(CNC2CC(=O)N(CCc3cccc(Cl)c3)C2)n1C (configuration not stated)
cytotoxicity at 10 µM: -133%

O=c1[nH]c(NC2CCCC2)nc2nccc(-c3ccsc3)c12
cytotoxicity at 10 µM: -12.1%

O=C(NCCN1CCOCC1)c1ccc(-c2ccc(F)cc2)nc1O
cytotoxicity at 10 µM: 2.25%

Cc1cc(C(F)(F)F)nn1CCCNC(=O)C1CCCO1 (configuration not stated)
cytotoxicity at 10 µM: -6.5%

Cc1cc2n(n1)CC(CNCc1ccc(OCC3CC3)nc1)CN2 (configuration not stated)
cytotoxicity at 10 µM: -8.42%

CCOC(=O)c1sc2ccsc2c1CNC(=O)CCOC
cytotoxicity at 10 µM: -16.7%

CCc1ccccc1OCC(=O)N1CCOCC1c1ncon1 (configuration not stated)
cytotoxicity at 10 µM: -8.93%

CCOc1cc(C)nc(N2CCN(C(=O)C(C)NC(C)=O)CC2)n1 (configuration not stated)
cytotoxicity at 10 µM: -4.41%

CN(C(=O)Cc1ccccc1Cl)C1CCN(c2ccccn2)CC1
cytotoxicity at 10 µM: -7.48%

Cc1nc(NC(=O)CN2CCOC(Cn3cccn3)C2)sc1C (configuration not stated)
cytotoxicity at 10 µM: -8.27%

CC(C)(C)c1nc(CN2CCCC2Cn2cccn2)no1 (configuration not stated)
cytotoxicity at 10 µM: 0.222%

CCn1cnnc1CNC(=O)N1CCN(c2nc(C)c(C)s2)CC1
cytotoxicity at 10 µM: -9.62%

CC(C)c1nc(C2CCCN2C(=O)c2nccnc2N)no1 (configuration not stated)
cytotoxicity at 10 µM: -1.96%

CCc1noc(C(C)N2CCN(Cc3noc(C)n3)CC2)n1 (configuration not stated)
cytotoxicity at 10 µM: -4.48%

CC(O)CN1CCN(C(=O)c2ccc3c(c2)COC3)CC1 (configuration not stated)
cytotoxicity at 10 µM: -6.44%

Cc1cnn(CC2CCCN2CCc2nc3ccccc3c(=O)[nH]2)c1 (configuration not stated)
cytotoxicity at 10 µM: -5.79%

CC(C)(C)c1nc(CN2CCCC(Cn3cncn3)C2)cs1 (configuration not stated)
cytotoxicity at 10 µM: -4.54%

COc1cc(C)c(S(=O)(=O)NCc2cccnc2N(C)C)c(C)c1
cytotoxicity at 10 µM: 12.2%

O=C(NCC(F)F)c1cnc(C2CCCN2)cn1 (configuration not stated)
cytotoxicity at 10 µM: 0.13%

CN1CCC2(COCCN(Cc3ccc4c(c3)OCO4)C2)C1 (configuration not stated)
cytotoxicity at 10 µM: -2.05%

Cc1cnc(N2CCC3(CCCN3C(=O)c3ccco3)CC2)nc1
cytotoxicity at 10 µM: 6.71%

Cc1ccc2c(c1)CN(C(=O)C1CCCCC1)C(CN(C)C)CO2 (configuration not stated)
cytotoxicity at 10 µM: 1.85%

CCc1c(C)[nH]c(C(C)(C)N)nc1=O
cytotoxicity at 10 µM: -11%

Cn1nc(COc2cccnc2)c2c1CCN(CC1CC1)C2
cytotoxicity at 10 µM: -97.8%

O=C(NCc1cncc2c1CCN(C1CCOCC1)C2)c1ccco1
cytotoxicity at 10 µM: -0.758%

CC(C)n1nc(CN(C)C)c2c1CN(C(=O)CC1CC1)CC2
cytotoxicity at 10 µM: -6.72%

CCc1ncc(C(=O)N2CC[C@H]3CC[C@@H](C2)N3C)cn1
cytotoxicity at 10 µM: -7.09%
